Measured values: ChEMBL document CHEMBL3864121, “Development of ebsulfur analogues as potent antibacterials against methicillin-resistant Staphylococcus aureus” (Bioorg Med Chem, 2016)
Converted amounts (≈) assume the structure as drawn. The source made the active and inactive calls. No cut-off for these calls is given here.

Key:
[1] = test system: Staphylococcus aureus; assay: Antibacterial activity against methicillin-resistant Staphylococcus aureus G1 measured after overnight incubation by broth double-dilution method; assay type: functional
Summary of the method: (§1)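 MIC by broth double-dilution in liquid Mueller-Hinton medium. Values are reported in µg/mL.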

[2] = test system: Staphylococcus aureus; assay: Antibacterial activity against methicillin-resistant Staphylococcus aureus G12 measured after overnight incubation by broth double-dilution method; assay type: functional; summary of the method: as §1
[3] = Cytotoxicity against HEK293 cells assessed as cell death at […] measured after 24 hrs by resazurin dye-based fluorescence analysis relative to untreated control; assay type: toxicity; settings: human, hek293, 24 h
[4] = test system: Staphylococcus aureus; assay: Antibacterial activity against methicillin-resistant Staphylococcus aureus BRS3 measured after overnight incubation by broth double-dilution method; assay type: functional; summary of the method: as §1
[5] = test system: Staphylococcus aureus; assay: Antibacterial activity against methicillin-resistant Staphylococcus aureus ATCC 33591 measured after overnight incubation by broth double-dilution method; assay type: functional; summary of the method: as §1
[6] = test system: Listeria monocytogenes; assay: Antibacterial activity against Listeria monocytogenes ATCC 19115 measured after overnight incubation by broth double-dilution method; assay type: functional
Summary of the method: (§2)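 MIC by broth double-dilution in Mueller-Hinton medium. Re-testing at the time-kill inoculum used 1×10^6 CFU/mL.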

[7] = test system: Staphylococcus aureus; assay: Bacteriostatic activity against methicillin-resistant Staphylococcus aureus S22 at 0.5 times MIC measured up to 3 to 6 hrs by time kill analysis; assay type: functional
[8] = species on record: Mus musculus; assay: Cytotoxicity against mouse RBCs assessed as hemolysis at 0.24 to 31.2 ug/ml measured after 1 hr; assay type: toxicity; settings: erythrocyte
Summary of the method: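 Murine red blood cells were exposed to compounds at various concentrations, with amikacin as a control. Percent hemolysis was scored against untreated cells (0%) and 1% Triton X (100%).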

[9] = test system: Staphylococcus aureus; assay: Bacteriostatic activity against methicillin-resistant Staphylococcus aureus S22 at 4 times MIC measured after 24 hrs by time kill analysis; assay type: functional
[10] = test system: Enterococcus faecalis; assay: Antibacterial activity against Enterococcus faecalis ATCC 29212 measured after overnight incubation by broth double-dilution method; assay type: functional; summary of the method: as §2
[11] = test system: Enterococcus; assay: Antibacterial activity against Vancomycin-resistant Enterococcus measured after overnight incubation by broth double-dilution method; assay type: functional; summary of the method: as §1
[12] = test system: Staphylococcus aureus; assay: Antibacterial activity against methicillin-resistant Staphylococcus aureus NRS4 measured after overnight incubation by broth double-dilution method; assay type: functional; summary of the method: as §1
[13] = test system: Staphylococcus aureus; assay: Antibacterial activity against methicillin-sensitive Staphylococcus aureus ATCC 25923 measured after overnight incubation by broth double-dilution method; assay type: functional; summary of the method: as §1
[14] = test system: Staphylococcus aureus; assay: Antibacterial activity against methicillin-resistant Staphylococcus aureus C19 measured after overnight incubation by broth double-dilution method; assay type: functional; summary of the method: as §1
[15] = test system: Staphylococcus aureus; assay: Antibacterial activity against methicillin-resistant Staphylococcus aureus USA300 measured after overnight incubation by broth double-dilution method; assay type: functional; summary of the method: as §1
[16] = test system: Staphylococcus aureus; assay: Antibacterial activity against methicillin-resistant Staphylococcus aureus C16 measured after overnight incubation by broth double-dilution method; assay type: functional; summary of the method: as §1
[17] = test system: Staphylococcus aureus; assay: Antibacterial activity against methicillin-resistant Staphylococcus aureus S22 measured after overnight incubation by broth double-dilution method; assay type: functional; summary of the method: as §1
[18] = test system: Staphylococcus aureus; assay: Antibiofilm activity against methicillin-sensitive Staphylococcus aureus ATCC 6538 assessed as reduction of biofilm at […] measured after 24 hrs by crystal violet staining based method relative to control; assay type: functional; design: scale not given: the % may be the effect or the level left
[19] = test system: Staphylococcus aureus; assay: Antibacterial activity against methicillin-resistant Staphylococcus aureus S17 measured after overnight incubation by broth double-dilution method; assay type: functional; summary of the method: as §1
[20] = test system: Staphylococcus aureus; assay: Antibacterial activity against methicillin-resistant Staphylococcus aureus 1 measured after overnight incubation by broth double-dilution method; assay type: functional; summary of the method: as §1
[21] = test system: Staphylococcus epidermidis RP62A; assay: Inhibition of thioredoxin reductase in Staphylococcus epidermidis ATCC 35984 assessed as induction of ROS production at 1 to 4 times MIC measured after 1 hr by DCFH-DA staining-based fluorescence microscopic analysis
Summary of the method: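 Untreated cells served as the negative control and 1 mM H2O2 as the positive control. Cells were stained with DCFH-DA (40 µg/mL) and ROS were visualized by fluorescence microscopy.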

[22] = test system: Staphylococcus aureus; assay: Antibacterial activity against methicillin-resistant Staphylococcus aureus C1 measured after overnight incubation by broth double-dilution method; assay type: functional; summary of the method: as §1
[23] = test system: Staphylococcus aureus; assay: Antibacterial activity against methicillin-resistant Staphylococcus aureus 2 measured after overnight incubation by broth double-dilution method; assay type: functional; summary of the method: as §1
[24] = test system: Mycolicibacterium smegmatis; assay: Antibacterial activity against Mycobacterium smegmatis MC2-155 measured after overnight incubation by broth double-dilution method; assay type: functional; settings: str. MC2 155; summary of the method: as §1
[25] = test system: Staphylococcus aureus; assay: Antibacterial activity against methicillin-resistant Staphylococcus aureus C7 measured after overnight incubation by broth double-dilution method; assay type: functional; summary of the method: as §1
[26] = test system: Staphylococcus aureus; assay: Antibacterial activity against methicillin-resistant Staphylococcus aureus USA600 measured after overnight incubation by broth double-dilution method; assay type: functional; summary of the method: as §1
[27] = test system: Staphylococcus epidermidis; assay: Antibacterial activity against Staphylococcus epidermidis ATCC 35984 measured after overnight incubation by broth double-dilution method; assay type: functional; settings: RP62A; summary of the method: as §2
[28] = test system: Staphylococcus aureus; assay: Antibacterial activity against methicillin-resistant Staphylococcus aureus NRS77 measured after overnight incubation by broth double-dilution method; assay type: functional; summary of the method: as §1
[29] = Cytotoxicity against mouse RBCs assessed as hemolysis up to […] measured after 1 hr; assay type: toxicity, Erythrocyte; settings: mouse red blood cells, read-out: Activity
[30] = test system: Staphylococcus aureus; assay: Antibacterial activity against methicillin-resistant Staphylococcus aureus G14 measured after overnight incubation by broth double-dilution method; assay type: functional; summary of the method: as §1
[31] = test system: Staphylococcus aureus; assay: Bacteriostatic activity against methicillin-resistant Staphylococcus aureus S22 at MIC measured up to 3 to 6 hrs by time kill analysis; assay type: functional
[32] = test system: Staphylococcus aureus; assay: Antibacterial activity against methicillin-resistant Staphylococcus aureus G6 measured after overnight incubation by broth double-dilution method; assay type: functional; summary of the method: as §1
[33] = test system: Staphylococcus aureus; assay: Antibacterial activity against methicillin-sensitive Staphylococcus aureus ATCC 6538 measured after overnight incubation by broth double-dilution method; assay type: functional; summary of the method: as §1
[34] = test system: Staphylococcus aureus; assay: Antibacterial activity against methicillin-resistant Staphylococcus aureus S14 measured after overnight incubation by broth double-dilution method; assay type: functional; summary of the method: as §1
[35] = test system: Staphylococcus aureus; assay: Antibacterial activity against methicillin-resistant Staphylococcus aureus C14 measured after overnight incubation by broth double-dilution method; assay type: functional; summary of the method: as §1
[36] = test system: Staphylococcus aureus; assay: Antibacterial activity against methicillin-resistant Staphylococcus aureus NRS51 measured after overnight incubation by broth double-dilution method; assay type: functional; summary of the method: as §1
[37] = test system: Enterococcus faecalis; assay: Antibacterial activity against Enterococcus faecalis ATCC 49533 measured after overnight incubation by broth double-dilution method; assay type: functional; summary of the method: as §2
[38] = test system: Staphylococcus aureus; assay: Antibacterial activity against methicillin-resistant Staphylococcus aureus S22 using 1 10^6CFU/ml measured after overnight incubation by broth double-dilution method; assay type: functional
[39] = test system: Staphylococcus aureus; assay: Antibacterial activity against methicillin-resistant Staphylococcus aureus USA200 measured after overnight incubation by broth double-dilution method; assay type: functional; summary of the method: as §1
[40] = test system: Staphylococcus aureus; assay: Antibacterial activity against methicillin-resistant Staphylococcus aureus C2 measured after overnight incubation by broth double-dilution method; assay type: functional; summary of the method: as §1
[41] = test system: Enterococcus faecium; assay: Antibacterial activity against Enterococcus faecium BM4105-RF measured after overnight incubation by broth double-dilution method; assay type: functional; summary of the method: as §1
[42] = test system: Staphylococcus aureus; assay: Antibacterial activity against methicillin-resistant Staphylococcus aureus S24 measured after overnight incubation by broth double-dilution method; assay type: functional; summary of the method: as §1
[43] = test system: Staphylococcus aureus; assay: Antibacterial activity against methicillin-sensitive Staphylococcus aureus ATCC 29213 measured after overnight incubation by broth double-dilution method; assay type: functional; summary of the method: as §1
[44] = test system: Staphylococcus aureus; assay: Antibacterial activity against methicillin-resistant Staphylococcus aureus USA100 measured after overnight incubation by broth double-dilution method; assay type: functional; summary of the method: as §1

For `CCCCCCCCn1sc2ccccc2c1=O`, the MIC [1] was ≤ 0.25 µg/mL, the MIC [2] was 1 µg/mL (≈ 3.8 µM) and the Activity [3] was > 20%. For the same compound, the MIC [4] was 1 µg/mL (≈ 3.8 µM), the MIC [5] was 0.5 µg/mL (≈ 1.9 µM) and the MIC [6] was 1 µg/mL (≈ 3.8 µM). The Activity [7] was “Active”, the Activity [8] was “Non-Toxic” and the Activity [9] was “Active”. The MIC [10] was > 125 µg/mL, the MIC [11] was 0.5 µg/mL (≈ 1.9 µM) and the MIC [12] was 1 µg/mL (≈ 3.8 µM). For the same compound, the MIC [13] was 1 µg/mL (≈ 3.8 µM), the MIC [14] was 0.5 µg/mL (≈ 1.9 µM) and the MIC [15] was 2 µg/mL (≈ 7.59 µM). The MIC [16] was 2 µg/mL (≈ 7.59 µM), the MIC [17] was 1 µg/mL (≈ 3.8 µM) and the Activity [18] was 40%. For the same compound, the MIC [19] was 1 µg/mL (≈ 3.8 µM), the MIC [20] was 0.5 µg/mL (≈ 1.9 µM) and the Activity [21] was “Active”. It also gave an MIC [22] of 1 µg/mL (≈ 3.8 µM), an MIC [23] of 1 µg/mL (≈ 3.8 µM) and an MIC [24] of 2 µg/mL (≈ 7.59 µM). It also gave an MIC [25] of 1 µg/mL (≈ 3.8 µM), an MIC [26] of 3.9 µg/mL (≈ 14.8 µM) and an MIC [27] of 1 µg/mL (≈ 3.8 µM). The MIC [28] was 1 µg/mL (≈ 3.8 µM), the hemolysis at 1 h [29] was ≤ 20% and the MIC [30] was 1 µg/mL (≈ 3.8 µM). For the same compound, the Activity [31] was “Active”, the MIC [32] was 1 µg/mL (≈ 3.8 µM) and the MIC [33] was 1 µg/mL (≈ 3.8 µM). For the same compound, the MIC [34] was ≤ 0.25 µg/mL, the MIC [35] was 1 µg/mL (≈ 3.8 µM) and the MIC [36] was 1 µg/mL (≈ 3.8 µM). For the same compound, the MIC [37] was > 125 µg/mL, the Activity [38] was “Active” and the MIC [39] was 3.9 µg/mL (≈ 14.8 µM). The MIC [40] was 0.5 µg/mL (≈ 1.9 µM), the MIC [41] was 2 µg/mL (≈ 7.59 µM) and the MIC [42] was 1 µg/mL (≈ 3.8 µM). It also gave an MIC [43] of 1 µg/mL (≈ 3.8 µM) and an MIC [44] of 2 µg/mL (≈ 7.59 µM).
